Measured values of several laboratories.
Protocols differ between the studies behind these lines.
Target: Mitogen-activated protein kinase 9 (MAPK9, Homo sapiens, UniProt P45984)

Compound	test	setting	remaining binding
C[C@H]1CCN(c2nccc(-c3cnn4ncccc34)n2)C1	binding	1 µM	60%
C[C@H](c1ccc(F)cc1)N(Cc1cccc(C(=O)O)c1)C(=O)c1cnc2ccccc2c1	cell-free assay, competition with immobilised ligand	1 µM	81%
Cc1cnc(Nc2ccc(C(=O)N3CCC(N4CCCC4)CC3)cc2)nc1-c1cc2ccccc2s1	binding, competition with immobilised ligand	1 µM	14%
COC(=O)Nc1nc2ccc(C(=O)c3ccccc3)cc2[nH]1	cell-free assay, competition with immobilised ligand	10 µM	9.6%
CCS(=O)(=O)c1cc2cc(C[C@@](O)(CC(C)(C)c3ccc(F)cc3C(N)=O)C(F)(F)F)[nH]c2cn1	cell-free assay, competition with immobilised ligand	1 µM	84%
FC(F)(F)Oc1cccc(-c2cnc3ccc(-c4ccncc4)nn23)c1	cell-free assay, competition with immobilised ligand	5 µM	76%
O=C(Nc1c[nH]nc1C(=O)NC1CCNCC1)c1cc(F)cc(F)c1	binding, competition with immobilised ligand	1 µM	100%
C[C@@H]1CN(c2ccc3ncc(-c4ccc5[nH]nc(C6CC6)c5c4)n3n2)C[C@H](C)O1	binding, competition with immobilised ligand	50 nM	80%
c1cncc(-c2cccc(Nc3nccc(NC4CCCCC4)n3)c2)c1	binding, competition with immobilised ligand	10 µM	74%
O=C(NCCCN1CCOCC1)c1ccc(Nc2nccc(-c3cc4ccccc4s3)n2)cc1	binding, competition with immobilised ligand	1 µM	33%
COc1cnc(Nc2cccc(S(N)(=O)=O)c2)nc1N1CCN(c2ccccc2)CC1	binding, competition with immobilised ligand	1 µM	72%
CCC(=O)N[C@H]1CC[C@@H](C(=O)N(C)c2ccc(-c3nc4ccccc4o3)cc2)C1	cell-free assay, competition with immobilised ligand	1 µM	79%
c1cnn2ncc(-c3ccnc(N4CCC45COC5)n3)c2c1	binding	1 µM	44%
CCC(=N\O)/C(C)=C/c1ccc(F)cc1	cell-free assay, competition with immobilised ligand	1 µM	92%
CN(CCCC(F)(F)F)c1nccc(-c2cnn3ncccc23)n1	binding	1 µM	90%
CN(C(=O)c1ccccc1)c1cc(N(C)c2ccc3c(c2)CCc2ccc(C(=O)NCCN4CCOCC4)cc2C3=O)ccc1F	cell-free assay, competition with immobilised ligand	1 µM	100%
N#Cc1ccccc1CSc1nnc2c(n1)[nH]c1ccccc12	binding, competition with immobilised ligand	10 µM	90%
COc1ccnn2ncc(-c3ccnc(N(C)C)n3)c12	binding	1 µM	100%
O=C(c1ccc(Nc2ncc(Cl)c(-c3cc4ccccc4s3)n2)cc1)N1CCC(N2CCCC2)CC1	binding, competition with immobilised ligand	1 µM	9.8%
CN(C)c1ncc(F)c(-c2cnn3ncccc23)n1	binding	1 µM	82%
CNC(=O)Nc1ccc2c(c1)[C@@]1(CC2)OC(=O)N(CC(=O)N(Cc2ccc(F)cc2)[C@@H](C)C(F)(F)F)C1=O	cell-free assay, competition with immobilised ligand	1 µM	69%
N[C@H]1CCN(c2nccc(-c3cnn4ncccc34)n2)C1	binding	1 µM	100%
O=C(NCCCC1CCCCC1)c1ccc(CNC(=O)c2cnn(-c3ccccc3)c2C(F)(F)F)cc1	cell-free assay, competition with immobilised ligand	0.1 µM	85%
